Results taken from ChEMBL document CHEMBL1155099, “Natural products in parallel synthesis: triazole libraries of nonactic acid” (2008).
Active and inactive are the calls of the source.

Legend:
Type in all cases: functional, organism-based
Saccharomyces cerevisiae = assay: Antifungal activity against Saccharomyces cerevisiae at 1 mM by almar blue dye reduction assay
How it was run: (§1)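 Single-point primary screen at 1 mM using Alamar Blue dye reduction as the growth read-out.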

Candida albicans = assay: Antifungal activity against Candida albicans at 1 mM by almar blue dye reduction assay; how it was run: as §1
Escherichia coli = assay: Antibacterial activity against Escherichia coli at 1 mM by almar blue dye reduction assay; how it was run: as §1
Cryptococcus neoformans = assay: Antifungal activity against Cryptococcus neoformans at 1 mM by almar blue dye reduction assay; how it was run: as §1
Pseudomonas aeruginosa = assay: Antibacterial activity against Pseudomonas aeruginosa at 1 mM by almar blue dye reduction assay; how it was run: as §1
Bacillus cereus = assay: Antibacterial activity against Bacillus cereus at 1 mM by almar blue dye reduction assay; how it was run: as §1
Bacillus subtilis = assay: Antibacterial activity against Bacillus subtilis at 1 mM by almar blue dye reduction assay; how it was run: as §1
Bacillus anthracis = assay: Antibacterial activity against Bacillus anthracis at 1mM by almar blue dye reduction assay
Staphylococcus aureus = assay: Antibacterial activity against Staphylococcus aureus at 1 mM by almar blue dye reduction assay; how it was run: as §1

Measured: Activity

COc1ccc(OCC#Cc2cn([C@H](C)C[C@@H]3CC[C@H]([C@@H](C)C(=O)NC(C)C)O3)nn2)cc1
inactive: all assays above

C[C@H](C[C@@H]1CC[C@H]([C@@H](C)C(=O)N(C)Cc2ccccc2)O1)n1cc(C#Cc2ccc(Oc3ccccc3)cc2)nn1
inactive: all assays above

CCN(CC)C(=O)[C@H](C)C1CCC(C[C@@H](C)n2cc(C#CCOC(=O)Nc3cccc(C)c3)nn2)O1 (single isomer, unassigned)
inactive: all assays above

CCC(=O)OCC#Cc1cn([C@H](C)CC2CCC([C@@H](C)C(=O)N3CCN(CC4CCCO4)CC3)O2)nn1 (single isomer, unassigned)
inactive: all assays above

C[C@H](C[C@@H]1CC[C@H]([C@@H](C)C(=O)N2CCCC2)O1)n1cc(C#Cc2ccc(C(F)(F)F)cc2)nn1
inactive: all assays above

CCCCN(CC#Cc1cn([C@H](C)C[C@@H]2CC[C@H]([C@@H](C)C(=O)N(CC)CC)O2)nn1)CCCC
inactive: all assays above

CCCCCC#Cc1cn([C@H](C)C[C@@H]2CC[C@H]([C@@H](C)C(=O)N(CC)CC)O2)nn1
inactive: all assays above

CCN(CC)C(=O)[C@H](C)[C@H]1CC[C@@H](C[C@@H](C)n2cc(C#Cc3cccc4ccccc34)nn2)O1
inactive: all assays above

C[C@H](C[C@@H]1CC[C@H]([C@@H](C)C(=O)N2CCN(CC3CCCO3)CC2)O1)n1cc(C#Cc2ccccc2[N+](=O)[O-])nn1 (stereo partly drawn)
inactive: all assays above

COc1cccc(OCC#Cc2cn([C@H](C)C[C@@H]3CC[C@H]([C@@H](C)C(=O)N4CCN(CC5CCCO5)CC4)O3)nn2)c1OC (stereo partly drawn)
inactive: all assays above

C[C@H](C[C@@H]1CC[C@H]([C@@H](C)C(=O)N2CCCC2)O1)n1cc(C#CCN2CCOCC2)nn1
inactive: all assays above

CC(C)NC(=O)[C@H](C)[C@H]1CC[C@@H](C[C@@H](C)n2cc(C#Cc3ccc(Oc4ccccc4)cc3)nn2)O1
inactive: all assays above

COCCNCC#Cc1cn([C@H](C)C[C@@H]2CC[C@H]([C@@H](C)C(=O)NC(C)C)O2)nn1
inactive: all assays above

CC(C)NC(=O)[C@H](C)[C@H]1CC[C@@H](C[C@@H](C)n2cc(C#CCOc3ccc(Br)cc3)nn2)O1
inactive: all assays above

CC(C)NC(=O)[C@H](C)[C@H]1CC[C@@H](C[C@@H](C)n2cc(C#CCN3CCC(c4ccccc4)CC3)nn2)O1
inactive: all assays above

CCN(CC)C(=O)[C@H](C)[C@H]1CC[C@@H](C[C@@H](C)n2cc(C#CCOc3ccc(Br)cc3)nn2)O1
inactive: all assays above

C[C@H](C[C@@H]1CC[C@H]([C@@H](C)C(=O)N2CCN(CC3CCCO3)CC2)O1)n1cc(C#CC2=CCCCC2)nn1 (stereo partly drawn)
inactive: all assays above
